Most compounds without a hit are left out; they make up all but 3.5% or so of the library.
MrgX1 allo act: positive allosteric modulators of MrgX1, primary screen, HEK293 cells, Fluo-4 calcium flux; FDSS; stronger effect = higher value; B-score at 10 µM; 310,000 compounds, 0.63% hits; AID 588675, 2011;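 active = plate-corrected calcium response at least 3 library SD above typical, normal starting fluorescence, not activating the receptor alone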;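 note: compound read alongside a low EC10 to EC30 dose of BAM8-22 agonist; peak minus trough fluorescence over baseline measured at the second addition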
Target sequence (Q96LB2 whole entry, looked up): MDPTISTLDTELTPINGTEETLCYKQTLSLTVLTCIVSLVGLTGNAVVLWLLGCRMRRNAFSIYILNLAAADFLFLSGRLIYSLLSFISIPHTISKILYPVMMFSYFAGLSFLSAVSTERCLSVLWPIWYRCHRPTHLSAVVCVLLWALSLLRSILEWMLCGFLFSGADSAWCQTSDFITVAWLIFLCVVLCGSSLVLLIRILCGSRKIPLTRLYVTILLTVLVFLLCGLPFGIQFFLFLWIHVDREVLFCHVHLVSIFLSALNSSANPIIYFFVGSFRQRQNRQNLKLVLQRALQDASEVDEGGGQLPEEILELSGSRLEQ
MrgX1 antagonist: antagonists of human MrgX1 receptor, primary screen, HEK293 cells, Fluo-4 calcium flux; BAM8-22 antagonism; stronger effect = lower value; B-score at 10 µM; 310,000 compounds, 1.3% hits;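 active = calcium-response B-score plate-corrected more than 3 library SD below zero, starting fluorescence within 5 deviations, no agonist response on first addition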;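 note: peak minus trough fluorescence over baseline after final BAM8-22 challenge near maximal dose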
MrgX1 agonist: agonists of human MrgX1 receptor, primary screen, HEK293 cells, Fluo-4 calcium flux; Fluo-4 calcium fluorescence, agonist mode; stronger effect = higher value; B-score at 10 µM; 310,000 compounds, 0.44% hits; AID 588627, 2011;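 active = calcium response B-score plate-corrected fluorescence ratio at least 3 library SD, with starting fluorescence B-score inside 5 SD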
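Assay system: stable human MrgX1 HEK293 cell line. Quantity: 15,000 cells per well. Schedule: cells plated overnight, dye loaded 0.5 h 37 °C, 0.5 h room temperature. Detection: Fluo-4 NW calcium-flux fluorescence, kinetic read. Read-out basis: peak-minus-minimum fluorescence over baseline, converted to B scores. Control set: positive and negative control wells on each plate.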
RGS4 act: RGS4 potentiators or activators, primary screen, cell-based, HEK293 M3R inducible RGS4, calcium flux; carbachol calcium flux Fluo4; stronger effect = lower value; B-score at 10 µM; 310,000 compounds, 0.92% hits; AID 463111, 2010;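 active = B-score of the integrated calcium signal more than 4 SD below the library mean, with starting fluorescence not abnormally high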;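 note: negative B-score means reduced calcium response which marks RGS4 activation or potentiation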
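test system = HEK293 cells with stable M3R and inducible RGS4 | schedule = recording 10 s baseline at 1 Hz, 100 s post-agonist | technique = Fluo4-AM (2 µM) calcium-flux fluorescence, kinetic read | measure = Agonist-evoked peak-minus-minimum fluorescence over baseline, integrated ratio, B score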
RGS4 inh: RGS4 inhibitors, primary screen, cell-based, HEK293 M3R inducible RGS4, calcium flux | 310,000 compounds, 0.45% hits | Regulator of G-protein signaling 4 (Homo sapiens), P49798 | B-score at 10 µM | Fluo-4 calcium flux; stronger effect = higher value; triggered by carbachol at its EC20 | AID 463165, 2010;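 active = B-score, a plate-corrected calcium signal, over three deviations above library mean, with baseline fluorescence within five deviations of library mean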;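 note: RGS4 expression induced by doxycycline in cells with stable M3 receptor; B-score is computed from the integrated fluorescence ratio over baseline after carbachol; higher B-score means a larger calcium signal and so more RGS4 inhibition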
Target sequence (P49798 whole entry, looked up): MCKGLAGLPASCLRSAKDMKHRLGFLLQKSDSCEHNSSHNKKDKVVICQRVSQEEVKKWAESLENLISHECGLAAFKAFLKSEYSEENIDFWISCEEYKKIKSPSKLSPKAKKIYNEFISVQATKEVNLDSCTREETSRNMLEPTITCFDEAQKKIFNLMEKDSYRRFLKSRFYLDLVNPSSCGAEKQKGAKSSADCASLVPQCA
MrgX1 antag conf: MrgX1 receptor antagonists, duplicate retest, confirmation, HEK293 cells, Fluo-4 calcium flux | shares compounds with MrgX1 antagonist | BAM8-22 calcium flux; stronger effect = lower value | remaining BAM8-22 calcium response % of control (stronger effect = lower value), % at 10 µM | 2,300 compounds, 19% hits | AID 602420, 2012;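 active = remaining agonist calcium response no higher than 100% minus 3 SD of agonist-only control wells, with starting fluorescence near control levels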;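 note: agonist BAM8-22 given at a near maximal EC90 to ECmax level; peak minus minimum fluorescence divided by baseline after agonist addition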
HEK293 Ca flux: nonspecific calcium signal in parental HEK293, confirmation, counter-screen for MrgX1 antagonist project, parental HEK293 cells, Fluo-4 calcium flux; shares compounds with MrgX1 antagonist; Fluo-4 calcium fluorescence, FDSS; fluorescence ratio F(max-min)/F0 at 10 µM; 4,000 compounds, 2% hits;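 active = duplicate-averaged calcium fluorescence ratio at least three times the standard deviation of buffer wells, a nonspecific response in parental cells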
HEK293 Ca counter: calcium response in parental HEK293 cells, primary screen, counter-screen for MrgX1 allosteric activator project, cell-based, Fluo-4 calcium flux, duplicate; fluorescence ratio F(max-min)/F0 at 10 µM; AID 624114, 2012; Fluo-4 fluorescence ratio; stronger effect = higher value; shares compounds with MrgX1 antagonist; 4,000 compounds, 0.4% hits;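 active = calcium fluorescence ratio, averaged over duplicates, at least 3 SD of the buffer-well ratio, meaning a nonspecific response in receptor-free cells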;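 note: untransfected parental HEK293 lacking MrgX1 used as counterscreen for MrgX1 allosteric activators; fluorescence change taken during the second addition on a kinetic imager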
HEK293 Ca cntr2: calcium response in parental HEK293 cells, primary screen, counter-screen for MrgX1 agonist project, cell-based, Fluo-4 calcium flux, duplicate, agonist mode; shares compounds with MrgX1 antagonist; Fluo-4 calcium fluorescence (FDSS); stronger effect = higher value; fluorescence ratio F(max-min)/F0 at 10 µM; 4,000 compounds, 8.7% hits; AID 624115, 2012;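 active = calcium fluorescence ratio at least three times the spread of buffer wells, meaning a non-specific response in parental cells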
Of the large screens only hits and unclear results are named; the others gave an inactive call (follow-up assays come after a bar, where shown).

C/[N+]([O-])=C\c1coc2ccccc2c1=O	none
CC(C)c1ccccc1NC(=O)C1CC(=O)N(C2CCCC2)C1 (stereo not given)	MrgX1 antagonist -5.1 | MrgX1 antag conf inactive | HEK293 Ca flux inactive | HEK293 Ca counter inactive | HEK293 Ca cntr2 inactive
Cc1cc(C)c(NC(=O)C2CCN(c3cnccn3)CC2)c(C)c1	MrgX1 antagonist -6.1 | MrgX1 antag conf inactive | HEK293 Ca flux inactive | HEK293 Ca counter inactive | HEK293 Ca cntr2 inactive
CC(C)Oc1ccc(C(CCN)C2CCCCC2)cc1 (stereo not given)	MrgX1 antagonist -4.74 | MrgX1 antag conf inactive | HEK293 Ca flux inactive | HEK293 Ca counter inactive | HEK293 Ca cntr2 inactive
CN(C)S(=O)(=O)c1cccc(NC(=O)CN2C(=O)C3C4C=CC(C4)C3C2=O)c1 (stereo not given)	MrgX1 antagonist -6.8 | MrgX1 antag conf inactive | HEK293 Ca flux inactive | HEK293 Ca counter inactive | HEK293 Ca cntr2 inactive
O=C(NC1CC1)C1CCN(S(=O)(=O)c2cc(Cl)ccc2Cl)CC1	MrgX1 antagonist -5.39 | MrgX1 antag conf inactive | HEK293 Ca flux inactive | HEK293 Ca counter inactive | HEK293 Ca cntr2 inactive
COC(=O)CCCC(=O)N1CCCC(CCC(=O)NCc2ccc(F)c(F)c2)C1 (stereo not given)	none
CSC1=NCCN1C(=O)c1c(-c2ccccc2Cl)noc1C	MrgX1 antagonist -6.9 | MrgX1 antag conf inactive | HEK293 Ca flux inactive | HEK293 Ca counter inactive | HEK293 Ca cntr2 inactive
Clc1ccc(-c2nnsc2SCc2ccccc2)cc1	none
CCc1cccc(C)c1NC(=O)C1CCN(C(=O)c2ccc([N+](=O)[O-])cc2)CC1	none
COc1cc2c(cc1OC)CN(C(=O)c1ccc(OC)c(S(=O)(=O)N3CCOCC3)c1)CC2	MrgX1 antagonist -5.14 | MrgX1 antag conf inactive | HEK293 Ca flux inactive | HEK293 Ca counter inactive | HEK293 Ca cntr2 inactive
O=C(CSc1nnc(C2COc3ccccc3O2)o1)N1CCOCC1 (stereo not given)	none
COc1ccc(/C=C/C(=O)c2cc(Cl)ccc2O)c(OC)c1	none
CC12CCC(C(=O)N(c3ccccn3)c3ccccn3)(OC1=O)C2(C)C (stereo not given)	none
C=C(C)CSc1nc(C)c(Cc2ccccc2)c(=O)[nH]1	MrgX1 antagonist -6.74 | MrgX1 antag conf 85.2% | HEK293 Ca flux inactive | HEK293 Ca counter inactive | HEK293 Ca cntr2 inactive
COC(=O)Cn1cc([N+](=O)[O-])nc1C	none
CCN(C(=O)CSc1nc2ccccc2o1)C1CCS(=O)(=O)C1 (stereo not given)	MrgX1 antagonist -4.7 | MrgX1 antag conf inactive | HEK293 Ca flux inactive | HEK293 Ca counter inactive | HEK293 Ca cntr2 inactive
Cc1ccc(S(=O)(=O)/N=c2\scc(C)n2C)cc1	MrgX1 antagonist -5.5 | MrgX1 antag conf inactive | HEK293 Ca flux inactive | HEK293 Ca counter inactive | HEK293 Ca cntr2 inactive
CCOC(=O)C1=C(C)Nc2nc(C)nn2C1c1ccc(OC)c(OC)c1 (stereo not given)	MrgX1 antagonist -6.7 | MrgX1 antag conf inactive | HEK293 Ca flux inactive | HEK293 Ca counter inactive | HEK293 Ca cntr2 inactive
COc1ccc(N2CCN(C(=S)Nc3ccccc3OC)CC2)cc1	none
Cc1nn(C)c(Cl)c1CN1CCN(C2CCCC2)C(CCO)C1 (stereo not given)	MrgX1 antagonist -11 | MrgX1 antag conf inactive | HEK293 Ca flux inactive | HEK293 Ca counter inactive | HEK293 Ca cntr2 inactive
COc1ccccc1C(=O)NC(CCSC)C(=O)NCCCSc1ccccc1 (stereo not given)	none
CC(=O)N1c2ccc(S(=O)(=O)NCCC(=O)Nc3cccc(Cl)c3)cc2CC1C (stereo not given)	none
CSc1cccc(NS(=O)(=O)c2ccc3c(c2)oc(=O)n3C)c1	MrgX1 antagonist -6.2 | MrgX1 antag conf 76% | HEK293 Ca flux inactive | HEK293 Ca counter inactive | HEK293 Ca cntr2 inactive
CCCCNS(=O)(=O)c1cc2c3c(c1)CCN3C(=O)CC2	none
Cc1ccc(O)c(NC(=O)c2cc(-c3cccs3)on2)c1	none
FC(F)(F)c1ccccc1NC(=S)N1CCN(Cc2ccc3c(c2)OCO3)CC1	MrgX1 antagonist -7.4 | MrgX1 antag conf inactive | HEK293 Ca flux inactive | HEK293 Ca counter inactive | HEK293 Ca cntr2 inactive
CC(=O)c1cccc(S(=O)(=O)NC2CC2)c1	MrgX1 antagonist -6.8 | MrgX1 antag conf inactive | HEK293 Ca flux inactive | HEK293 Ca counter inactive | HEK293 Ca cntr2 inactive
Cc1ccc(C2CC2c2n[nH]c(=S)n2-c2ccc(Cl)cc2)cc1 (stereo not given)	none
Cc1nn(-c2nnc(NC3CCCCC3)nn2)c(C)c1Br	MrgX1 antagonist -4.5 | MrgX1 antag conf inactive | HEK293 Ca flux inactive | HEK293 Ca counter inactive | HEK293 Ca cntr2 inactive
CCNC(=O)COc1ccc(/C=C2\COc3ccccc3C2=O)cc1OC	none
CCCC1CCC(C(=O)Nn2cnc3ccccc3c2=O)CC1 (stereo not given)	none
COc1cccc(OC)c1C(=O)Nc1cccc(-n2cnnn2)c1	none
CC1(C)CC(=O)C=C(Nc2ccc([N+](=O)[O-])cc2)C1	none
CN(C(=O)CSC(=O)c1ccccc1)c1ccccc1	none
Nc1cc(=O)[nH]c(SCc2nnnn2-c2ccc(Cl)cc2)n1	MrgX1 antagonist -6.9 | MrgX1 antag conf inactive | HEK293 Ca flux inactive | HEK293 Ca counter inactive | HEK293 Ca cntr2 inactive
O=C(CSc1nnc(NC(=O)c2c(F)cccc2F)s1)Nc1ccc(F)cc1	MrgX1 antagonist -6.2 | MrgX1 antag conf inactive | HEK293 Ca flux inactive | HEK293 Ca counter inactive | HEK293 Ca cntr2 inactive
CC(C)(C)c1csc(NC(=O)c2ccncc2)n1	MrgX1 antagonist -7 | MrgX1 antag conf inactive | HEK293 Ca flux inactive | HEK293 Ca counter inactive | HEK293 Ca cntr2 inactive
Cn1c(SCC(=O)c2c(N)n(C)c(=O)n(C)c2=O)nnc1-c1ccccc1F	MrgX1 antagonist -5.2 | MrgX1 antag conf inactive | HEK293 Ca flux inactive | HEK293 Ca counter inactive | HEK293 Ca cntr2 inactive

Compound activity (PubChem)
